This is an account of results in ChEMBL document CHEMBL3272174, “Molecular structural effects involved in the interaction of quinolinemethanolamines with DNA. Implications for antimalarial action” (1977).

Active and inactive are the calls of the source.

For test [1], the system named is Calf thymus DNA. The experiment in a line: Binding affinity to calf thymus DNA assessed as melting temperature at 10^-4 M by thermal denaturation assay. It is filed as nucleic-acid assay. Particulars: Bos taurus. Put shortly:
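Calf thymus DNA dissolved in standard buffer (3.8×10^-3 M NaH2PO4, 5×10^-4 M EDTA, pH 7.0, ionic strength 0.0095) and dialyzed against it. Thermal denaturation: DNA at 10^-4 M (nucleotide equivalents), drug at 10^-4 M. Absorbance recorded as a function of temperature in stoppered 1.0-cm quartz cuvettes, with a thermistor in the cell block.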

The subject of test [2] is Plasmodium berghei. In words: Antimalarial activity against Plasmodium berghei infected in mouse assessed as increase in mean survival time at 320 mg/kg measured after 60 days post infection relative to control. The test is classed as functional. Put shortly: (§1)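 Tested at Walter Reed Army Institute of Research (communicated data) in mice infected with P. berghei. Five mice per test. Read-out is the increase in mean survival time (ΔMST, days) over the control group. Activity is defined as ΔMST above 6.1 days. Cure (C) is scored when at least one of the five mice survives to 60 days postinfection.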

The subject of test [3] is Calf thymus DNA. In words: Binding affinity to sonicated calf thymus DNA at 10^-3 M by spectroscopy. It is filed as nucleic-acid assay. The settings on record: Bos taurus. Put shortly:
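Difference spectra: sonicated calf thymus DNA (2.3×10^-3 M) and drug (3.5×10^-4 M) in standard pH 7.0 phosphate/EDTA buffer were loaded in separate compartments of 10-mm tandem cells to set a baseline. Equal volumes were then mixed and read against the separated solutions.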

The subject of test [4] is Plasmodium berghei. The experiment in a line: Antimalarial activity against Plasmodium berghei infected in mouse assessed as increase in mean survival time at 80 mg/kg measured after 60 days post infection relative to control. The test is classed as functional. Put shortly: as §1
In test [5] the test system is Escherichia coli. The experiment in a line: Binding affinity to closed circular superhelical Escherichia coli ColE1 DNA by viscometric titrations.
Test [6] has as its system Plasmodium berghei. In words: Antimalarial activity against Plasmodium berghei infected in mouse assessed as increase in mean survival time at 40 mg/kg measured after 60 days post infection relative to control. The test is classed as functional. In short, it runs like this: as §1
For test [7], the system named is Plasmodium berghei. In words: Antimalarial activity against Plasmodium berghei infected in mouse assessed as increase in mean survival time at 160 mg/kg measured after 60 days post infection relative to control. The test is classed as functional. Put shortly:
as §1

Test [8] has as its system Plasmodium berghei. The experiment in a line: Antimalarial activity against Plasmodium berghei infected in mouse assessed as increase in mean survival time at 640 mg/kg measured after 60 days post infection relative to control. It is filed as functional. Put shortly: as §1
Test [9] has as its system Calf thymus DNA. In words: Binding affinity to sonicated calf thymus DNA by viscometric titrations. The test is classed as nucleic-acid assay. Particulars: Bos taurus. Put shortly:
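Sonicated calf thymus DNA (1.0-3.0 mL) titrated with small aliquots of concentrated drug stock in a semimicro Ubbelohde dilution viscometer at 25 °C, in standard buffer. Volume change stayed at or below 3%, and DNA dilution was corrected. Reduced specific viscosity ratio plotted against drug/nucleotide molar ratio.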

Test [10] concerns Calf thymus DNA. In words: Binding affinity to calf thymus DNA assessed as melting temperature at 10^-5 M by thermal denaturation assay. The settings on record: Bos taurus. It is filed as nucleic-acid assay. In short, it runs like this:
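Thermal melting of dialyzed calf thymus DNA (10^-4 M nucleotide) with drug at 10^-5 M, in standard phosphate/EDTA buffer at pH 7.0. Absorbance followed against temperature in 1.0-cm stoppered quartz cuvettes, with temperature monitored by a cell-block thermistor.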

In test [11] the test system is Escherichia coli. The experiment in a line: Inhibition of Escherichia coli RNA polymerase assessed as reduction in RNA transcription at compound/DNA molar ratio of 1.
Test [12] concerns Plasmodium berghei. The experiment in a line: Antimalarial activity against Plasmodium berghei infected in mouse assessed as increase in mean survival time at 80 to 640 mg/kg measured after 60 days post infection relative to control. It is filed as functional, organism-based.

As a reminder, the Tm is the temperature at the midpoint of the melting transition.

Take `NC(=O)c1cc(C(O)C2CCCCN2)c2cccc(C(F)(F)F)c2n1` (configuration not stated): in the test with Calf thymus DNA [1], the midpoint of thermal melting (Tm) amounted to 64.9 °C. For the same compound, the “fold change (FC)” value in the test on Plasmodium berghei [2] came out at 0.7; in the test on Plasmodium berghei [4], 0.3; with Plasmodium berghei [6], 0.3; in the test with Plasmodium berghei [7], 0.5; in the test with Plasmodium berghei [8] it was 7.9. Besides, the result with Calf thymus DNA [3] and in the test on Calf thymus DNA [9] was Active. For the same compound, the result in the test with Escherichia coli [5] was inactive.
For `CCN(CC)CCCC(C)Nc1ccnc2cc(Cl)ccc12` (configuration not stated), the result with Escherichia coli [5] was inactive. Also, the Tm with Calf thymus DNA [10] came to 75 °C. Besides, in the test with Calf thymus DNA [9], the result was Active.
As for `COc1cccc2c1C(=O)c1c(O)c3c(c(O)c1C2=O)C[C@@](O)(C(C)=O)C[C@@H]3O[C@H]1C[C@H](N)[C@H](O)[C@H](C)O1`, the result in the test with Escherichia coli [11] was Active.
Take `OC(c1cc(C(F)(F)F)nc2c(F)cccc12)C1CCCCN1` (configuration not stated): the Tm in the test on Calf thymus DNA [1] was 61.5 °C. Further, the “fold change (FC)” value with Plasmodium berghei [2] is on record as 7.1; in the test with Plasmodium berghei [4] it was 4.1. In addition, the result in the test on Calf thymus DNA [3] was Active. Also, the result with Escherichia coli [5] and in the test on Calf thymus DNA [9] was inactive.
Regarding `CCN(CC)CCCC(C)Nc1c2ccc(Cl)cc2nc2ccc(OC)cc12` (configuration not stated), the result with Escherichia coli [5] and in the test on Calf thymus DNA [9] was Active. In the test on Calf thymus DNA [10], the Tm is 88 °C.
With `NCCCCN`, the outcome in the test on Escherichia coli [5] was inactive.
For the compound `C=C[C@H]1CN2CC[C@H]1C[C@H]2[C@H](O)c1ccnc2ccc(OC)cc12`, the Tm in the test on Calf thymus DNA [1] was determined as 66.3 °C. Besides, the outcome in the test on Calf thymus DNA [3] and with Calf thymus DNA [9] was Active.
For `O[C@@H](c1cc(C(F)(F)F)nc2c(C(F)(F)F)cccc12)[C@H]1CCCCN1` (relative stereo), the Tm in the test with Calf thymus DNA [1] was determined as 63 °C. In addition, the outcome in the test on Calf thymus DNA [3] and with Plasmodium berghei [12] was Active. The result in the test on Escherichia coli [5], with Escherichia coli [11] and in the test on Calf thymus DNA [9] was inactive.
